Calls of active or inactive are those of the source. The calls are words filed in the database; no cut-off is given here.
Tests used:
[1] = tested on: Mus musculus; experiment: Reduction of total serum cholesterol level in cholesterol-fed C57BL/6 mouse at 50 to 100 mg/kg, po after 10 days; type: functional; parameters: scale not given: the % may be the effect or the level left; settings: dose mg/kg 50-100
Summary of the method: (§1)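 Male C57BL/6 mice, 8–12 weeks old, were randomized into five groups of nine. Control mice had ground chow; the other groups had chow with 2% cholesterol. Compound (50 or 100 mg/kg) or reference (100 mg/kg) was suspended in 0.5% CMC-Na and given by oral gavage; control and vehicle mice got 0.5% CMC-Na. Serum and hepatic triglyceride and total cholesterol were measured.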

[2] = tested on: Mus musculus; experiment: Reduction of serum triglyceride level in cholesterol-fed C57BL/6 mouse administered orally after 10 days; type: functional, organism-based; summary of the method: as §1
[3] = target: T1, Glucocorticoid receptor (Homo sapiens) (UniProt P04150); experiment: Antagonist activity at recombinant GR LBD expressed in HEK293T cells co-expressing GAL4 DBD assessed as inhibition of dexamethasone-induced transactivation at 20 uM by luciferase reporter gene assay; type: functional, cell-based; settings: HEK-293T
T1 sequence (whole entry): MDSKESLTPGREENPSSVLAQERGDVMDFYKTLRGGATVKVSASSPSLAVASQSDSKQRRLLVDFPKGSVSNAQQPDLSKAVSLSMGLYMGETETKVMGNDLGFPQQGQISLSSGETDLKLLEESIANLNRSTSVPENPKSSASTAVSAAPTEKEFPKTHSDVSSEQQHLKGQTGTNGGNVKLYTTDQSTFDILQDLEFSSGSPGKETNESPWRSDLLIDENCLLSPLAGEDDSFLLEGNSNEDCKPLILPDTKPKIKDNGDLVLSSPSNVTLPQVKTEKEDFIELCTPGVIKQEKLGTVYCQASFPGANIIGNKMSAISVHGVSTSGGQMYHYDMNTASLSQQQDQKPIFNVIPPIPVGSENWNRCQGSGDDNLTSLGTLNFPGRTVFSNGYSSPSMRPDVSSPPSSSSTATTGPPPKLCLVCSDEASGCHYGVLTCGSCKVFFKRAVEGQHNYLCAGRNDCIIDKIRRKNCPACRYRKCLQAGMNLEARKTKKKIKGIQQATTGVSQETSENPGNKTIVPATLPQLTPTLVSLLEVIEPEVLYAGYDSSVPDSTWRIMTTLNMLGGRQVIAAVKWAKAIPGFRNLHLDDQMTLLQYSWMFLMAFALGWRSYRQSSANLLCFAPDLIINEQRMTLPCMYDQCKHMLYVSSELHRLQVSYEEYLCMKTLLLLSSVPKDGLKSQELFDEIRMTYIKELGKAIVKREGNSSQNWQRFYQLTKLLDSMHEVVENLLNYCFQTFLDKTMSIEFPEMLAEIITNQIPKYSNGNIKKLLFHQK
Summary of the method: (§2)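 One-hybrid assay in HEK293T cells cotransfected with a Gal4 DBD–NR-LBD fusion (RXRα, LXRα, GR, PR, PPARδ or PPARγ) plus UAS-TK-Luc reporter. Compound was 20 μM, given alone or with agonist: 9cRA 0.1 μM (RXRα), TO901317 0.5 μM (LXRα), dexamethasone 50 nM (GR), progesterone 100 nM (PR), GW1516 10 μM (PPARδ), rosiglitazone 10 μM (PPARγ). Luciferase read-out; three independent experiments.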

[4] = tested on: HEK-293T; experiment: Antagonist activity at FXRalpha/RXRalpha expressed in HEK293T cells co-expressing GAL4 DBD assessed as inhibition of CDCA-induced transactivation at 40 uM after 18 hrs by luciferase reporter gene assay; type: functional, cell-based; settings: Homo sapiens
Summary of the method: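 FXR transactivation in HEK293T cells transiently transfected with pcDNA3.1-FXRα, pcDNA3.1-RXRα, pGL3-FXRE-Luc and pRL-SV40 Renilla vector. Medium was replaced 6 h after transfection with medium holding compound at varied concentrations, with or without 20 μM CDCA, for 18 h. Read-out was dual-luciferase. Three independent experiments.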

[5] = tested on: Mus musculus; experiment: Reduction of hepatic triglyceride level in cholesterol-fed C57BL/6 mouse administered orally after 10 days; type: functional, organism-based; summary of the method: as §1
[6] = target: T2, Progesterone receptor (Homo sapiens) (UniProt P06401); experiment: Antagonist activity at recombinant PR LBD expressed in HEK293T cells co-expressing GAL4 DBD assessed as inhibition of progesterone-induced transactivation at 20 uM by luciferase reporter gene assay; type: functional, cell-based; settings: HEK-293T; summary of the method: as §2
T2 sequence (whole entry): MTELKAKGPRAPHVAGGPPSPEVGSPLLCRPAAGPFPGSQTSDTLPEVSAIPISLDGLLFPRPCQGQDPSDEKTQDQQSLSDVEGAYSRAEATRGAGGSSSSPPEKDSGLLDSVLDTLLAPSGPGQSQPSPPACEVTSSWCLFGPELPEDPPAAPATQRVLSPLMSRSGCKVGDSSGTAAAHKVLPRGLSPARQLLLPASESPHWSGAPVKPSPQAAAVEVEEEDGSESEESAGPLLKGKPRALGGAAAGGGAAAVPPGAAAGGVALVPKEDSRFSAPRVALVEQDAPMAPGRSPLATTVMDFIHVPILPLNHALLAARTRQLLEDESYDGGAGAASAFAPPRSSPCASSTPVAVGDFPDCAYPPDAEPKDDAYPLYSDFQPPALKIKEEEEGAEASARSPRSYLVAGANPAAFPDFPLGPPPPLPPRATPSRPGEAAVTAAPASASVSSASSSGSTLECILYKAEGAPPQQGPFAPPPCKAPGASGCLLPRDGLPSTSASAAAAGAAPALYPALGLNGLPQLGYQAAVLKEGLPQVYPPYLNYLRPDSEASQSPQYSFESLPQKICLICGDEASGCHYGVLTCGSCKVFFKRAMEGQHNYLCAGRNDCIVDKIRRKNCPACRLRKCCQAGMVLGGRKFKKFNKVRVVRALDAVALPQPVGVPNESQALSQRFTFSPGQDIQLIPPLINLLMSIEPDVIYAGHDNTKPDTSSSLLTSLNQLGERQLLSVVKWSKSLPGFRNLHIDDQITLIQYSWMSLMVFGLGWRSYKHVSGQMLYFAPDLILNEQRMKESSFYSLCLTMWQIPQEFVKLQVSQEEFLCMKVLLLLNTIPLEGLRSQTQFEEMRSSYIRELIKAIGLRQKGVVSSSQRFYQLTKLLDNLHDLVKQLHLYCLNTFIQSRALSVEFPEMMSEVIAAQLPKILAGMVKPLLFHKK

[7] = tested on: HEK-293T; experiment: Antagonist activity at FXRalphaLBD expressed in HEK293T cells co-expressing GAL4 DBD assessed as inhibition of CDCA-induced transactivation at 60 uM after 18 hrs by luciferase reporter gene assay; type: functional, cell-based; settings: Homo sapiens
Summary of the method: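 Mammalian one-hybrid assay in HEK293T cells cotransfected with pCMX-Gal4DBD-FXRαLBD, UAS-TK-Luc reporter and pRL-SV40 Renilla vector. Cells were exposed to vehicle or compound for 18 h, with or without 20 μM CDCA. Read-out was dual-luciferase. Three independent experiments.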

For `COc1cc(/C=C2\C(=O)N(c3cccc([N+](=O)[O-])c3)N=C2c2ccccc2)ccc1O`, the Activity [1] was 17.2%, the Activity [2] was “Dose-dependent effect” and the inhibition [3] was “inactive”. The inhibition [4] was “Active”, the Activity [5] was “Dose-dependent effect” and the inhibition [6] was “inactive”. The inhibition [7] was “Active”.

From ChEMBL document CHEMBL2169822, “Discovery and optimization of 1,3,4-trisubstituted-pyrazolone derivatives as novel, potent, and nonsteroidal farnesoid X receptor (FXR) selective antagonists” (J Med Chem, 2012)
